Article PMC9237582 (Asian Journal of Pharmaceutical Sciences, 2022)

Experiments:
NIH-3T3 cells = assay: Scratch test, TGF-β1-induced cell migration; type: cell-based, mouse; details: TGF-β1 5 ng/ml, 48 h; vs TGF-β1 group
How it was run: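 NIH-3T3 fibroblasts were seeded in 12-well format, cultured 24 h, then scratched. After 24 h synchronisation, TGF-β1 (5 ng/ml) was added with test compound, SB431542 or a reference drug, and incubated 48 h. Wounds were photographed under an inverted microscope at 0, 24 and 48 h after drug addition.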

[1] = Lung tissue distribution study; type: in vivo, rat
How it was run: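 Male Sprague–Dawley rats (200 ± 20 g), fasted 12 h. Dose 10 mg/kg as Sal B, given either as dry powder or as iv solution. Powder was insufflated intratracheally under chloral hydrate anaesthesia (three 1.5 ml air pushes). Lungs were collected at 0.033–12 h (9 time points, n = 3 each) and homogenised 1:5 (g/ml) in iced saline. Homogenates were processed as for plasma and quantified by UPLC-MS/MS.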

[2] = Preliminary pharmacokinetic study in plasma; type: in vivo, rat
How it was run: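 Male Sprague–Dawley rats (200 ± 20 g, n = 6/group). Dose 10 mg/kg as Sal B, by intratracheal powder insufflation or iv solution. Suborbital blood was taken into heparin at 0.033–12 h, and plasma was spun 10 min at 4 °C. Ascorbic acid, internal standard and HCl were added, then ethyl acetate extraction. Dried extract was reconstituted in methanol-water 80:20 for UPLC-MS/MS; parameters came from concentration-time data.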

[3] = cited from earlier work
[4] = system: bleomycin-induced rat model of IPF; assay: Preliminary pharmacodynamics in bleomycin-induced rat model of IPF; type: in vivo; details: Day 29, vs bleo group; same dosing
How it was run: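 Male Sprague–Dawley rats under chloral hydrate anaesthesia received intratracheal bleomycin (5 mg/kg in 0.1 ml saline), then were held upright and rotated 5 min; controls got saline. From day 1, test powder was insufflated at 10 mg/kg as Sal B once daily for 28 d. Comparators: same dose iv, reference drug intragastric 31.5 mg/kg, or air. On day 29, right lung lavaged (3× cold saline); left lung stored −80 °C for Hyp.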

[5] = system: NIH-3T3 mouse embryonic fibroblasts; assay: MTT assay; type: cell-based; details: NIH3T3, 48 h
How it was run: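 NIH-3T3 cells were grown in high-glucose DMEM with 10% FBS and penicillin/streptomycin at 37 °C, 5% CO2, in 96-well format. Test compound was given at 25–200 µg/ml and a reference drug at 0.25–10 µM, for 48 h. MTT (5 mg/ml) was added for 4 h, dissolved in DMSO, and absorbance read at 490 nm.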

[6] = Sal B in rat lung tissue, 10 mg/kg as Sal B, iv solution or pulmonary DPI, n = 3
[7] = male, Sprague-Dawley, rat, lung tissue, iv, 10 mg/kg
[8] = Sal B in rat plasma, 10 mg/kg as Sal B, iv solution or pulmonary DPI, n = 6
[9] = male, Sprague-Dawley, rat, plasma, iv, 10 mg/kg

SMILES | effect on TGF-β1-induced cell migration (NIH-3T3 cells) | Hyp content in lung tissue homogenate [4] | IFN-γ content in BALF [4] | IL-1β content in BALF [4] | IL-4 content in BALF [4] | IL-6 content in BALF [4] | IL-18 content in BALF [4] | MDA content in lung tissue homogenate [4] | SOD activity in lung tissue homogenate [4] | TGF-β1 protein content in BALF [4] | serum MPO content [4] | also measured
NC(=O)c1ccc(-c2nc(-c3ccc4c(c3)OCO4)c(-c3ccccn3)[nH]2)cc1 [SB431542] | significantly inhibited | – | – | – | – | – | – | – | – | – | – | –
O=C(/C=C/c1ccc(O)c2c1[C@H](C(=O)O[C@H](Cc1ccc(O)c(O)c1)C(=O)O)[C@@H](c1ccc(O)c(O)c1)O2)O[C@H](Cc1ccc(O)c(O)c1)C(=O)O [Sal B, Salvianolic acid B] | – | significantly lower | not significantly different | significantly decreased | not significantly different | significantly decreased | significantly decreased | significantly reduced | increased significantly | significantly decreased | significantly reduced | AUC0-∞ [1, 6]: 1898.5 ± 134.03 ng·h/g; Cmax [1, 6]: 13,150.38±619.02 ng/g; Lz [1, 6]: 0.77 ± 0.04 h⁻¹; Cmax [1, 7]: 13200 ng/g; MRT [1, 7]: 11.4 min; Tmax [1, 7]: 1.98 min; half-life [1, 7]: 54 ± 3 min; Cl/F [2, 8]: 41.5 ± 7.83 mL/min/kg; Lz (elimination of phase slope) [2, 8]: 0.45 ± 0.07 h⁻¹; Vz/F [2, 8]: 5.62 ± 1.47 L/kg; AUC(0-inf) [2, 9]: 6550 ± 1490 ng·h/mL; Cmax [2, 9]: 16400 ng/mL; MRT [2, 9]: 49.8 ± 6 min; Tmax [2, 9]: 1.98 min; half-life [2, 9]: 93.6 ± 16.8 min; absolute bioavailability of Sal B in previous studies [3]: 19.15%±7.44%
COC(=O)c1ccc2c(c1)NC(=O)/C2=C(\Nc1ccc(N(C)C(=O)CN2CCN(C)CC2)cc1)c1ccccc1 [nidanib, nintedanib, reference compound] | significantly inhibited the migration of NIH-3T3 cells in a concentration dependent manner | significantly lower | significantly increased(P < 0.01) | significantly decreased | significantly decreased | significantly decreased | significantly decreased | significantly reduced | increased significantly | significantly decreased | significantly reduced | concentration with no significant effect on cell viability [5]: < 1000 nM
